Experimental data gathered from unrelated publications.
Lines come from different studies, so protocols differ.
Target: Serine/threonine-protein kinase PLK3 (PLK3, Homo sapiens, UniProt Q9H4B4)

The activity vs control of `CC(C)c1ccc(NC(=O)c2cccs2)c(-c2nc3ccccc3[nH]c2=O)c1` is reported as 97% (enzyme activity; inhibitor; 1 µM).
For `O=C(N1CCS(=O)(=O)CC1)N1C[C@H](c2ccc(OC(F)(F)F)cc2)C[C@H](c2nc(C3CC3)no2)C1`, the remaining binding was 98% (cell-free assay; competition with immobilised ligand; 1 µM).
The inhibition of `CNC(=O)c1cc(Oc2ccc(NC(=O)Nc3ccc(Cl)c(C(F)(F)F)c3)cc2)ccn1` is reported as -12% (enzyme activity; inhibitor; 0.3 µM).
For `CC(C)(C)c1nc2c(s1)c1nc(N)ncc1c1ccc(NS(=O)(=O)c3c(F)cccc3F)c(F)c12`, the remaining activity was 91% (enzyme activity; inhibitor; radiometric; 1 µM).
`COc1cc(Cl)c(C(=O)N[C@@H](CN[C@H]2CC[C@@H](N)CC2)Cc2ccc(C#N)cc2)cc1-c1ccc(CN[C@H](C)c2ccc(C)cc2)o1` gave a remaining activity of 105% (enzyme activity; inhibitor; 1 µM).
For `O=C(Nc1cnn(-c2csc(C(=O)NC3COC3)c2)c1)Nc1c(F)cccc1Cl`, the remaining activity was 96% (enzyme activity; inhibitor; 5 µM).
The remaining activity of `CCN(CC)c1ccc(C2=NNC(=O)CC2C)cc1[N+](=O)[O-]` (centres unmarked) is reported as 104% (enzyme activity; inhibitor; 10 µM).
`O=C1Nc2ccc(Cl)cc2C1=Cc1cc(Cl)c(O)c(Cl)c1` has a remaining signal of 98.2% (cell-free assay; 0.5 µM).
`Nc1cnc(N2CCc3cc(S(=O)(=O)Nc4c(F)cc(Cl)cc4F)cc(N4CCCC4=O)c32)nc1` has a remaining binding of 100% (cell-free assay; competition with immobilised ligand; 1 µM).
`CCCOc1ccc(OC)c(F)c1C(=O)c1ccc(C(=O)N[C@@H]2CNC[C@H]2NC(=O)c2ccc3[nH]ncc3c2)cc1` gave a remaining activity of 119% (enzyme activity; inhibitor; 10 µM).
For `CCN(CC)CCNC(=O)c1c(C)[nH]c(/C=C2\C(=O)Nc3ccc(F)cc32)c1C`, the inhibition was -4% (enzyme activity; inhibitor; 10 µM).
`N#CC1(c2ccccn2)CCN(Cc2cc(C(=O)N3CCCC3)c(=O)n3ccccc23)CC1` gave a remaining binding of 100% (cell-free assay; competition with immobilised ligand; 1 µM).
`Cc1ccc(C(=O)NCc2ccsc2)cc1C#Cc1cn(C(C)C)c2ncnc(N)c12` has an activity vs control of 118% (enzyme activity; inhibitor; 1 µM).
`FC(F)(F)c1ccc2c(c1)nc(-c1cccnc1)n2C1CC1` gave a remaining binding of 100% (cell-free assay; competition with immobilised ligand; 1 µM).
`Cc1ccc(C(=O)Nc2ccc(CN3CCN(C)CC3)c(C(F)(F)F)c2)cc1C#Cc1cnc2cccnn12` has a remaining activity of 89% (enzyme activity; inhibitor; 23.5 nM).
`CCOC(=O)c1cc2cc(-c3cc(C(=O)NCc4ccc(C(=O)O)cc4)nn3C)ccc2[nH]1` has a remaining binding of 70% (cell-free assay; competition with immobilised ligand; 0.1 µM).
`COc1cc2ncnc(Nc3ccc(Oc4ccccc4)cc3C)c2cc1OC` gave an inhibition of -1% (enzyme activity; inhibitor; 1 µM).
